This note sets out measurements from ChEMBL document CHEMBL2375304, “Synthesis and anticancer activity of novel 2-pyridyl hexahyrocyclooctathieno[2,3-d]pyrimidine derivatives” (2013).

Type in all cases: functional
The test system of test [1] is HL-60(TB). Briefly: Growth inhibition of human HL-60(TB) cells at 10^-5 M after 48 hrs by Sulforhodamine B assay relative to control. The note with it: HL-60, 48 h, read-out: GI. Put shortly:
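First-stage single-dose screen at 10⁻⁵ M. Cells pre-incubated 24 h at 37 °C, 5% CO2, then exposed to drug for 48 h. Settled cells fixed with TCA (final 16%), SRB-stained and read at 515 nm. Percentage growth inhibition is derived from treated, untreated control and time-zero absorbances.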

For test [2], the system named is MOLT-4. Nature of the test: Growth inhibition of human MOLT4 cells at 10^-5 M after 48 hrs by Sulforhodamine B assay relative to control. The conditions noted are these: MOLT-4, 48 h, read-out: GI. The gist of the method:
(§1)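 Single-dose primary screen at 10⁻⁵ M across 49 lines. Cells were plated 24 h beforehand, with a TCA-fixed time-zero plate, then exposed 48 h at 37 °C, 5% CO2. Cells were fixed with cold TCA, stained with SRB and read at 515 nm. Percent growth was calculated against time-zero and untreated-control absorbances.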
For orientation: The SRB assay estimates cell density from bound dye.

The test system of test [3] is HOP-62. Nature of the test: Growth inhibition of human HOP62 cells at 10^-5 M after 48 hrs by Sulforhodamine B assay relative to control. The note with it: HOP-62, 48 h, read-out: GI. The gist of the method: (§2)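 Single-dose screen at 10⁻⁵ M. Cells are preincubated 24 h at 37 °C in 5% CO2, then exposed to the compound, diluted from a DMSO stock into medium with gentamicin, for 48 h. Adherent cells are fixed with cold TCA (final 10%) and suspension cells with TCA (final 16%). Cells are stained with 0.4% SRB in 1% acetic acid and bound dye is read at 515 nm. Percent growth inhibition is taken against control wells and time-zero plates.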

The test system of test [4] is SF-295. Briefly: Growth inhibition of human SF295 cells at 10^-5 M after 48 hrs by Sulforhodamine B assay relative to control. The note with it: SF-295, 48 h, read-out: GI. The gist of the method: as §1
The subject of test [5] is DU-145. Briefly: Growth inhibition of human DU145 cells at 10^-5 M after 48 hrs by Sulforhodamine B assay relative to control. The note with it: DU-145, 48 h, read-out: GI. The gist of the method: as §2
The subject of test [6] is SW-620. Briefly: Growth inhibition of human SW620 cells at 10^-5 M after 48 hrs by Sulforhodamine B assay relative to control. The note with it: SW-620, 48 h, read-out: GI. Put shortly: as §1
Test [7] deals with MDA-MB-231. Briefly: Growth inhibition of human MDA-MB-231 cells at 10^-5 M after 48 hrs by Sulforhodamine B assay relative to control. The note with it: MDA-MB-231, 48 h, read-out: GI. Put shortly: as §2
Test [8] deals with RXF 393. Briefly: Growth inhibition of human RXF393 cells at 10^-5 M after 48 hrs by Sulforhodamine B assay relative to control. The note with it: RXF 393, 48 h, read-out: GI. The gist of the method: as §1
The test system of test [9] is NCI-H460. Nature of the test: Growth inhibition of human NCI-H460 cells at 10^-5 M after 48 hrs by Sulforhodamine B assay relative to control. The note with it: NCI-H460, 48 h, read-out: GI. Put shortly:
as §1

Test [10] concerns 786-0. Briefly: Growth inhibition of human 786-0 cells at 10^-5 M after 48 hrs by Sulforhodamine B assay relative to control. The note with it: 786-0, 48 h, read-out: GI. The gist of the method: as §2
For test [11], the system named is SF-539. Briefly: Growth inhibition of human SF539 cells after 48 hrs by Sulforhodamine B assay. The conditions noted are these: SF-539, 48 h. The gist of the method:
(§3)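 Cells were preincubated 24 h at 37 °C, 5% CO2, and a time-zero plate was TCA-fixed. Five concentrations were made by serial dilution from a DMSO stock (400-fold the top concentration) and incubated 48 h. Adherent cells were fixed with 10% final TCA and suspension cells with 16%. Plates were stained with 0.4% SRB and read at 515 nm. GI50 is the concentration giving 50% reduction in net protein increase versus control.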

The test system of test [12] is DU-145. Briefly: Growth inhibition of human DU145 cells after 48 hrs by Sulforhodamine B assay. The conditions noted are these: DU-145, 48 h. The gist of the method: (§4)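 Five-concentration SRB assay using 10-fold or ½-log serial dilutions from a DMSO stock. Exposure is 48 h at 37 °C in 5% CO2 after 24 h preincubation. TCA fixation is followed by SRB staining and a reading at 515 nm. Percentage growth is computed from time-zero, control and treated absorbances. GI50 is the concentration where [(Ti−Tz)/(C−Tz)]×100 = 50, read from the plot against log concentration.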

Test [13] has as its system MCF7. Briefly: Growth inhibition of human MCF7 cells after 48 hrs by Sulforhodamine B assay. The conditions noted are these: MCF7, 48 h. Put shortly:
as §4

Test [14] concerns OVCAR-4. Briefly: Growth inhibition of human OVCAR4 cells after 48 hrs by Sulforhodamine B assay. The conditions noted are these: OVCAR-4, 48 h. The gist of the method:
as §3

In test [15] the test system is A549. Nature of the test: Growth inhibition of human A549/ATCC cells after 48 hrs by Sulforhodamine B assay. The note with it: A549, 48 h. The gist of the method:
as §4

Test [16] deals with T47D. Nature of the test: Growth inhibition of human T47D cells after 48 hrs by Sulforhodamine B assay. Put shortly:
as §3

Test [17] concerns UO-31. Nature of the test: Growth inhibition of human UO31 cells after 48 hrs by Sulforhodamine B assay. The note with it: UO-31, 48 h. Put shortly:
(§5)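 Five-concentration stage in the […]-cell-line panel, using 10-fold or ½-log serial dilutions made from a DMSO stock (400-fold). Cells were preincubated 24 h at 37 °C, then drug-exposed 48 h. A time-zero plate was fixed with TCA at dosing, adherent cells were fixed with cold TCA (10% final), and protein was stained with SRB, absorbance 515 nm. GI50 was where [(Ti−Tz)/(C−Tz)]×100 = 50, from the percent growth vs log concentration plot, expressed as log10 GI50.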

Test [18] deals with U-251. Nature of the test: Growth inhibition of human U251 cells after 48 hrs by Sulforhodamine B assay. The note with it: U-251, 48 h. Put shortly:
as §5

Test [19] has as its system LOX IMVI. Nature of the test: Growth inhibition of human LOXIMVI cells after 48 hrs by Sulforhodamine B assay. Put shortly:
as §4

The subject of test [20] is HT-29. Nature of the test: Growth inhibition of human HT-29 cells after 48 hrs by Sulforhodamine B assay. The note with it: HT-29, 48 h. The gist of the method: as §4
For test [21], the system named is SK-OV-3. Nature of the test: Growth inhibition of human SKOV3 cells after 48 hrs by Sulforhodamine B assay. The conditions noted are these: SK-OV-3, 48 h. Put shortly: as §3
For test [22], the system named is HCT-116. Briefly: Growth inhibition of human HCT116 cells after 48 hrs by Sulforhodamine B assay. The note with it: HCT-116, 48 h. The gist of the method: as §4
Test [23] is described as follows: Growth inhibition of human NCI-ADR-RES cells after 48 hrs by Sulforhodamine B assay. The gist of the method:
as §3

The test system of test [24] is SR. Briefly: Growth inhibition of human SR cells after 48 hrs by Sulforhodamine B assay. Put shortly:
as §3

In test [25] the test system is SR. Nature of the test: Growth inhibition of human SR cells at 10^-5 M after 48 hrs by Sulforhodamine B assay relative to control. The conditions noted are these: read-out: GI. The gist of the method:
as §1

With `COc1ccc(N2CCN(c3nc(-c4ccncc4)nc4sc5c(c34)CCCCCC5)CC2)cc1`, the inhibition of growth at 10 µM in test [1] came to 15.2%; in test [2], 16.1%; in test [3], 0.29%; in [4], 11.5%; in test [5], 2.73%; in test [6], 1.53%. Besides, the inhibition of growth at 10 µM was found to be 12.1% in test [7], 17.2% in test [8], 5.35% in [9] and 11.1% in [10].

As a reminder, the GI50 is the concentration at which growth is held to half of that of the control. A lower GI50 goes with more potent growth inhibition. With `COc1ccc(N2CCN(c3nc(-c4ccccn4)nc4sc5c(c34)CCCCCC5)CC2)cc1`, the GI50 was 67.6 µM in test [11]; 28.2 µM in [12]; 3.16 µM in test [13]; 8.51 µM in [14]; 3.24 µM in [15]; 6.31 µM in test [16]. In addition, the GI50 in test [17] is 3.31 µM; in test [18], 4.27 µM; in test [19], 6.31 µM; in [20] it was 5.01 µM; in [21], above 100 µM; in test [22], 3.24 µM. Also, the GI50 is 4.79 µM in test [23] and 3.16 µM in test [24].

For the compound `CN1CCN(c2nc(-c3ccncc3)nc3sc4c(c23)CCCCCC4)CC1`, the GI50 in test [11] is 8.32 µM; in test [12], 12.6 µM; in test [13], 6.61 µM; in test [14], 12.6 µM; in test [15] it was 11.5 µM; in [16], 13.5 µM. Moreover, the GI50 in [17] is 1.58 µM; in test [18], 9.33 µM; in [19] it was 8.32 µM; in [20], 4.79 µM; in test [21] it was 12 µM; in test [22], 5.13 µM. Moreover, the GI50 in [23] was 8.13 µM; in test [24], 2.82 µM.

Turning to `CN1CCN(c2nc(-c3ccccn3)nc3sc4c(c23)CCCCCC4)CC1`, the inhibition of growth at 10 µM in test [1] was 4.37%; in test [2] it was 7.6%; in test [3] it was -3.13%; in test [4], 13.8%; in [5], -11.6%; in [6], -1.34%. Moreover, the inhibition of growth at 10 µM was 6.82% in test [7], 2.79% in [9] and 10% in [10].

For the compound `c1cc(-c2nc(N3CCOCC3)c3c4c(sc3n2)CCCCCC4)ccn1`, the inhibition of growth at 10 µM in test [25] came to 24.1%; in test [1] it was 24.6%; in test [2] it was 24.5%; in [3], 1.14%; in test [4], 19.5%; in test [5] it was 1.4%. For the same compound, the inhibition of growth at 10 µM is -9.82% in test [6], 28.1% in test [7], 8.02% in test [9] and 32.9% in test [10].
